Experimental data taken from ChEMBL document CHEMBL1914331, “N-O chemistry for antibiotics: discovery of N-alkyl-N-(pyridin-2-yl)hydroxylamine scaffolds as selective antibacterial agents using nitroso Diels-Alder and ene chemistry” (J Med Chem, 2011).
In brackets after ≈: the same amount, converted by molar mass.

How the values were obtained:
Staphylococcus aureus [1] = assay: Antimicrobial activity against Staphylococcus aureus SG511 assessed after 18 hrs by broth microdilution method; format: functional; conditions: SG511, 18 h
Outline: (§1)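 CLSI broth microdilution in cation-adjusted MHII broth. 20 mM DMSO stocks were diluted to 512 µM, then serially 2-fold, giving final 128–0.0625 µM with 5×10⁵ CFU/mL inoculum. Incubated 18 h at 37 °C. MIC90 was the lowest concentration giving 90% inhibition by visual turbidity versus DMSO wells. Run in triplicate.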

Enterococcus faecalis [2] = assay: Antimicrobial activity against Enterococcus faecalis ATCC 49532 assessed after 18 hrs by broth microdilution method; format: functional; conditions: ATCC 49532, 18 h; outline: as §1
Micrococcus luteus = assay: Antimicrobial activity against Micrococcus luteus ATCC 10240 at 5 ug/ml after 24 hrs by Kirby-Bauer agar diffusion assay; format: functional; conditions: ATCC 10240, 24 h, read-out: DIZ
Outline: (§2)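 Ciprofloxacin control, 5 µg/mL in water, 50 µL per 9 mm well in MHII agar seeded with ~5×10³ CFU/mL (saline suspension standardized to 0.5 McFarland from an overnight LB culture). Incubated at 37 °C for 24 h; inhibition zone diameter read in mm.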

Staphylococcus aureus [3] = assay: Antimicrobial activity against Staphylococcus aureus SG511 at 5 ug/ml after 24 hrs by Kirby-Bauer agar diffusion assay; conditions: SG511, 24 h, read-out: DIZ
Mycolicibacterium vaccae = assay: Antimicrobial activity against Mycobacterium vaccae IMET 10670 at 5 ug/ml after 24 hrs by Kirby-Bauer agar diffusion assay; format: functional; conditions: IMET 10670, 24 h, read-out: DIZ; outline: as §2
Escherichia coli [4] = assay: Antimicrobial activity against Escherichia coli DC0 at 5 ug/ml after 24 hrs by Kirby-Bauer agar diffusion assay; conditions: DC0, 24 h, read-out: DIZ
Escherichia coli [5] = assay: Antimicrobial activity against Escherichia coli DC2 at 5 ug/ml after 24 hrs by Kirby-Bauer agar diffusion assay; conditions: DC2, 24 h, read-out: DIZ
Staphylococcus aureus [6] = assay: microbe, parasite or virus in culture; conditions: 134/94, 24 h, read-out: DIZ
Enterococcus faecalis [7] = assay: microbe, parasite or virus in culture; conditions: ATCC 49532, 24 h, read-out: DIZ
Enterococcus faecalis [8] = assay: microbe, parasite or virus in culture; conditions: Enterococcus faecalis, 1528, 24 h, read-out: DIZ
Bacillus subtilis = assay: microbe, parasite or virus in culture; conditions: ATCC 6633, 24 h, read-out: DIZ
Pseudomonas aeruginosa [9] = assay: microbe, parasite or virus in culture; conditions: 799/WT, 24 h, read-out: DIZ
Pseudomonas aeruginosa [10] = assay: microbe, parasite or virus in culture; conditions: 799/61, 24 h, read-out: DIZ
[11] = system: Sporobolomyces salmonicolor; assay: Antimicrobial activity against Sporidiobolus salmonicolor 549 at 10 ug/ml after 24 hrs by Kirby-Bauer agar diffusion assay; format: functional; conditions: Sporobolomyces salmonicolor, 549, 24 h; read-out: DIZ
Outline: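 Control for the yeast: amphotericin B, 10 µg/mL in 10:1 DMSO:MeOH, 50 µL per 9 mm well in inoculated MHII agar (~5×10³ CFU/mL). Incubated at 37 °C for 24 h; growth-inhibition zone diameter measured in mm.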

SMILES	MIC90 (Staphylococcus aureus [1])	MIC90 (Enterococcus faecalis [2])	zone of inhibition at 5 µg/mL (Micrococcus luteus)	zone of inhibition at 5 µg/mL (Staphylococcus aureus [3])	zone of inhibition at 5 µg/mL (Mycolicibacterium vaccae)	zone of inhibition at 5 µg/mL (Escherichia coli [4])	zone of inhibition at 5 µg/mL (Escherichia coli [5])	zone of inhibition at 5 µg/mL (Staphylococcus aureus [6])	zone of inhibition at 5 µg/mL (Enterococcus faecalis [7])	zone of inhibition at 5 µg/mL (Enterococcus faecalis [8])	zone of inhibition at 5 µg/mL (Bacillus subtilis)	zone of inhibition at 5 µg/mL (Pseudomonas aeruginosa [9])	zone of inhibition at 5 µg/mL (Pseudomonas aeruginosa [10])	zone of inhibition at 10 µg/mL [11]
O=C(O)c1cn(C2CC2)c2cc(N3CCNCC3)c(F)cc2c1=O [CIPROFLOXACIN]	0.5 µM (≈ 0.166 µg/mL)	2 µM (≈ 0.663 µg/mL)	≤ 10 mm	≥ 21 mm	≥ 21 mm	≥ 21 mm	≥ 21 mm	11 mm	16 mm	16 mm	≥ 21 mm	≥ 21 mm	≥ 21 mm	
C[C@@H]1[C@H](O)[C@@H](C)/C=C/C=C/C=C/C=C/C=C/C=C/C=C/[C@H](O[C@@H]2O[C@H](C)[C@@H](O)[C@H](N)[C@@H]2O)C[C@@H]2O[C@](O)(C[C@@H](O)C[C@@H](O)[C@H](O)CC[C@@H](O)C[C@@H](O)CC(=O)O[C@H]1C)C[C@H](O)[C@H]2C(=O)O [AMPHOTERICIN B]														16 mm
